Assay results published in ChEMBL document CHEMBL3400107, “Synthesis, structure-activity relationships, and anticonvulsant activities of 2-amino-4H-pyrido[3,2-e][1,3]thiazin-4-one derivatives as orally active AMPA receptor antagonists” (Bioorg Med Chem, 2015).

Legend:
[1] = system: Neuron; assay: Inhibition of kainate-induced neurotoxicity in primary rat hippocampal neurons after 24 hrs by LDH assay; assay type: functional, cell-based
Outline: (§1)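 Hippocampal cultures from embryonic day 18–20 Wistar rats, used after 8 or 9 days in vitro. Compounds added together with 300 µM kainate. Neuronal injury measured 24 h later as LDH release into the medium. Values are IC50 (concentration for 50% inhibition) or percent inhibition at 10 µM.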

[2] = system: Neuron; assay: Inhibition of kainate-induced neurotoxicity in primary rat hippocampal neurons at 10 uM after 24 hrs by LDH assay; assay type: functional; outline: as §1
[3] = system: Mus musculus; assay: Anticonvulsant activity in po dosed ICR mouse assessed as protection from maximal electroshock-induced seizure measured after 60 mins post dose; assay type: functional; details: 1 h
Outline: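 Compounds given orally to mice; 60 min later corneal electroshock applied (50 mA, 0.2 s, 50 Hz). Protection scored as absence of tonic extension. ED50 calculated by probit method, with 95% confidence intervals.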

[4] = AUC(infinity) in rat at 1 mg/kg, po; assay type: ADME, organism-based; set-up: time infinity, dose 1 mg/kg, route oral; details: plasma
[5] = Half life in rat at 1 mg/kg, po; assay type: ADME, organism-based; set-up: dose 1 mg/kg, route oral; details: in vivo
[6] = Oral bioavailability in rat at 1 mg/kg; assay type: ADME, organism-based; details: in vivo
[7] = Total clearance in rat at 1 mg/kg, iv; assay type: ADME, organism-based; set-up: dose 1 mg/kg, route intravenous; details: in vivo
[8] = Half life in rat at 1 mg/kg, iv; assay type: ADME, organism-based; set-up: dose 1 mg/kg, route intravenous; details: in vivo
[9] = AUC(infinity) in rat at 1 mg/kg, iv; assay type: ADME, organism-based; set-up: time infinity, dose 1 mg/kg, route intravenous; details: plasma
[10] = Cmax in rat at 1 mg/kg, po; assay type: ADME, organism-based; set-up: dose 1 mg/kg, route oral; details: in vivo
[11] = Tmax in rat at 1 mg/kg, po; assay type: ADME, organism-based; set-up: dose 1 mg/kg, route oral; details: in vivo
[12] = Volume of distribution at steady state in rat at 1 mg/kg, iv; assay type: ADME, organism-based; set-up: dose 1 mg/kg, route intravenous; details: in vivo, read-out: Vdss

Row | Compound | IC50 [1] | inhibition at 10 µM [2] | further results
1 | CN(c1ccc2sccc2c1)c1nc(=O)c2cccnc2s1 | 400 nM | – | –
2 | CN(c1ccc(Cl)cc1)c1nc(=O)c2cnccc2s1 | – | 2% | –
3 | CN(c1ccc(Cl)cc1)c1nc(=O)c2ccccc2o1 | – | 28% | –
4 | CN(Cc1ccccc1)c1nc(=O)c2cccnc2s1 | – | 0% | –
5 | COc1ccc(N(C)c2nc(=O)c3cccnc3s2)cc1 | 3400 nM | – | –
6 | CN(c1ccc2c(c1)CCC2)c1nc(=O)c2cccnc2s1 | 1300 nM | – | –
7 | CN(c1nc(=O)c2cccnc2s1)C1CCCCC1 | – | 16% | –
8 | CN(c1ccc(F)cc1)c1nc(=O)c2cccnc2s1 | 7200 nM | – | ED50 [3]: 15.3 mg/kg
9 | CN(c1ccsc1)c1nc(=O)c2cccnc2s1 | – | 28% | –
10 | CN(c1cccnc1)c1nc(=O)c2cccnc2s1 | – | 18% | –
11 | CN(c1ccc(C2CCCCC2)cc1)c1nc(=O)c2cccnc2s1 | – | 29% | –
12 | CCN(c1ccc2c(c1)OCO2)c1nc(=O)c2cccnc2s1 | 400 nM | – | ED50 [3]: 38.9 mg/kg
13 | CCN(c1cccc(OC)c1)c1nc(=O)c2cccnc2s1 | 3800 nM | – | –
14 | CN(c1ccc(Cl)cc1)c1nc(=O)c2sccc2s1 | 5400 nM | – | –
15 | CN(c1ccc(Br)cc1)c1nc(=O)c2cccnc2s1 | 1000 nM | – | ED50 [3]: 23.1 mg/kg
16 | CN(c1ccc(OC(F)(F)F)cc1)c1nc(=O)c2cccnc2s1 | 2100 nM | – | ED50 [3]: 25.2 mg/kg
17 | CN(c1ccc([N+](=O)[O-])cc1)c1nc(=O)c2cccnc2s1 | – | 38% | –

Row | Compound | IC50 [1] | inhibition at 10 µM [2] | further results
18 | CN(c1ccc(Cl)cc1)c1nc(=O)c2ccccc2s1 | 6500 nM | – | –
19 | CN(c1ccccc1)c1nc(=O)c2cccnc2s1 | – | 43% | –
20 | CN(c1ccc(Cl)cc1)c1nc(=O)c2cccnc2s1 | 2000 nM | – | AUC(0-inf) [4]: 472 ng·h/mL; half-life [5]: 34.8 min; ED50 [3]: 7.4 mg/kg; bioavailability [6]: 87.1%; clearance [7]: 30.8 mL/min/kg; half-life [8]: 26.4 min; AUC(0-inf) [9]: 542 ng·h/mL; Cmax [10]: 425 ng/mL; Tmax [11]: 15 min; Vd [12]: 1.18 L/kg
21 | CN(c1ccc(Cl)cc1)c1nc(=O)c2ccncc2s1 | – | 4% | –
22 | CCN(c1ccc(OC)cc1)c1nc(=O)c2cccnc2s1 | 2800 nM | – | –
23 | Cc1ccccc1N(C)c1nc(=O)c2cccnc2s1 | – | 4% | –
24 | CN(c1ccc(C(=O)O)cc1)c1nc(=O)c2cccnc2s1 | – | 0% | –
25 | CN(c1ccc(C(F)(F)F)cc1)c1nc(=O)c2cccnc2s1 | 2000 nM | – | –
26 | CCN(c1ccc2c(c1)OCCO2)c1nc(=O)c2cccnc2s1 | 600 nM | – | –
27 | C=CCN(c1ccc(C)cc1)c1nc(=O)c2cccnc2s1 | 9000 nM | – | –
28 | Cl.O=c1[nH]c2cc(-n3ccnc3)c([N+](=O)[O-])cc2[nH]c1=O | – | – | ED50 [3]: > 100 mg/kg
29 | CN(c1ccc(N)cc1)c1nc(=O)c2cccnc2s1 | – | 19% | –
30 | Cc1ccc(N(C)c2nc(=O)c3cccnc3s2)cc1 | 10000 nM | – | –
31 | CCOC(=O)c1ccc(N(C)c2nc(=O)c3cccnc3s2)cc1 | – | 29% | –
32 | CC(=O)N1N=C(c2ccc(N)cc2)c2cc3c(cc2C[C@H]1C)OCO3 [TALAMPANEL] | 6000 nM | – | ED50 [3]: 4.2 mg/kg
33 | CCN(c1ccc(OC)c(OC)c1)c1nc(=O)c2cccnc2s1 | – | 25% | –
34 | Cc1ccc2c(=O)nc(N(C)c3ccc(Cl)cc3)sc2n1 | – | 0% | –
